Assay results reported in ChEMBL document CHEMBL1144415, “Identification of novel low molecular weight CXCR4 antagonists by structural tuning of cyclic tetrapeptide scaffolds” (J Med Chem, 2005).
pIC50: −log10 of the molar value.

The compounds below were run against T1, C-X-C chemokine receptor type 4 (Homo sapiens, UniProt P61073) (assay: Inhibition of [125I]SDF-1 binding to C-X-C chemokine receptor type 4 (CXCR4) expressed in CHO cells; range = 1-10 uM). Conditions: not given.
T1 sequence (P61073 whole entry): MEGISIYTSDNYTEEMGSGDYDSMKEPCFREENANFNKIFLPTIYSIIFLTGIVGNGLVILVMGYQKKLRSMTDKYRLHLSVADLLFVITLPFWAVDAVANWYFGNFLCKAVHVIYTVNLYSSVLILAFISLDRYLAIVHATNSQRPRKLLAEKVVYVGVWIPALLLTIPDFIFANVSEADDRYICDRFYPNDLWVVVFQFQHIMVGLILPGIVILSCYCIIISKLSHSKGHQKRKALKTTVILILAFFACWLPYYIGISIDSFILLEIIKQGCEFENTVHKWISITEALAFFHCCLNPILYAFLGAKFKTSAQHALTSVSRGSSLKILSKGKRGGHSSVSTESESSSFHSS
Assay type: cell-based
In short: (§1)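 Stable CXCR4-expressing CHO transfectants harvested with trypsin-EDTA, recovered 4 to 5 h in complete growth medium, washed in cold binding buffer (PBS with 2 mg/mL BSA). Cells at 1 × 10⁷ cells/mL incubated with 0.1 nM [¹²⁵I]-SDF-1 for 2 h on ice with agitation. Bound and free separated by centrifugation through oil cushion, gamma counting. IC50 from at least three independent experiments, mean with SD.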
`N=C(N)NCCC(=O)N[C@H]1C/C=C\C[C@H](C(=O)NCCc2ccc(O)cc2)NC(=O)[C@H](Cc2ccc3ccccc3c2)NC(=O)[C@H](CCCN=C(N)N)NC1=O` was tested, and the pIC50 was 5.00.

What follows are compounds tested against T1, C-X-C chemokine receptor type 4 (assay: Inhibition of [125I]SDF-1 binding to C-X-C chemokine receptor type 4 (CXCR4) expressed in CHO cells). Conditions: not given.
Assay type: cell-based
In short: as §1
`N=C(N)NCCC[C@@H]1NC(=O)[C@@H](NC(=O)CCNC(=N)N)CSSC[C@H](C(=O)NCCc2ccc(O)cc2)NC(=O)[C@H](Cc2ccc3ccccc3c2)NC1=O` gave a pIC50 of 6.28. In the case of `N=C(N)NCCC[C@@H]1NC(=O)[C@@H]2CCCN2C(=O)[C@@H](Cc2ccc(O)cc2)NC(=O)CNC(=O)[C@H](Cc2ccc3ccccc3c2)NC1=O`, the pIC50 was 5.80. `CN1C(=O)[C@@H](NC(=O)CCN=C(N)N)CSSC[C@H](C(=O)NCCc2ccc(O)cc2)NC(=O)[C@H](Cc2ccc3ccccc3c2)NC(=O)[C@@H]1CCCN=C(N)N` gave a pIC50 of less than 5.00. `N=C(N)NCCC[C@@H]1NC(=O)[C@@H](CCC(N)=O)NC(=O)[C@@H](Cc2ccc(O)cc2)NC(=O)CNC(=O)[C@H](Cc2ccc3ccccc3c2)NC1=O` showed a pIC50 of 6.77. Compound `N=C(N)NCCC[C@@H]1NC(=O)[C@@H](CCC(=O)O)NC(=O)[C@@H](Cc2ccc(O)cc2)NC(=O)CNC(=O)[C@H](Cc2ccc3ccccc3c2)NC1=O` has a pIC50 of 6.21. Work on `N=C(N)NCCC[C@@H]1NC(=O)[C@H]2CCCN2C(=O)[C@@H](Cc2ccc(O)cc2)NC(=O)CNC(=O)[C@H](Cc2ccc3ccccc3c2)NC1=O` yielded a pIC50 of 6.38. `N=C(N)NCCCN[C@H]1CSSC[C@H](C(=O)NCCc2ccc(O)cc2)NC(=O)[C@H](Cc2ccc3ccccc3c2)NC(=O)[C@H](CCCNC(=N)N)NC1=O` showed a pIC50 of 6.00.

Same assay, conditions: cho
For `N=C(N)NCCC[C@@H]1NC(=O)[C@H](Cc2ccc(O)cc2)NC(=O)/C=C\[C@@H](Cc2ccc3ccccc3c2)NC(=O)[C@@H](CCCNC(=N)N)NC1=O`, the pIC50 was less than 6.00. `N=C(N)NCCC[C@H]1NC(=O)[C@@H](CCCN=C(N)N)NC(=O)[C@H](Cc2ccc(O)cc2)NC(=O)/C=C\[C@@H](Cc2ccc3ccccc3c2)NC1=O` gave a pIC50 of less than 6.00.
